# Experimental data published in ChEMBL document CHEMBL4261600 (Eur J Med Chem, 2018).
# Active and inactive are the calls of the source.
# Assays:
# Homo sapiens = organism: Homo sapiens; experiment: Selectivity ratio of IC50 for recombinant GST-tagged inactive state of human CDK16 (108 to end residues)/cyclin Y (2 to end residues) to IC50 for recombinant full length His-tagged human CDK9/CyclinT1
# MV4-11 = experiment: Antiproliferative activity against human MV4-11 cells after 72 hrs by Celltiter-Glo assay; type: functional; details: MV4-11, 72 h
# How it was run: (§1)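 Cells seeded at 3000/well in 96-well plates, exposed to serially diluted compound for 72 h at 37 °C, 5% CO2. Viability read by CellTiter-Glo luminescence and normalized to DMSO control. GI50 derived from curve fit, mean of three independent measurements. Culture media: DMEM/10% FBS for adherent lines; IMDM for MV4-11 and MEC-1/2; RPMI 1640 for suspension lines and CHL.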
# U-937 = experiment: Antiproliferative activity against human U937 cells after 72 hrs by Celltiter-Glo assay; type: functional; details: U-937, 72 h; how it was run: as §1
# [1] = Antiproliferative activity against human MEC2 cells after 72 hrs by Celltiter-Glo assay; type: functional; details: MEC2, 72 h; how it was run: as §1
# [2] = Antiproliferative activity against CHO cells after 72 hrs by Celltiter-Glo assay; type: cell-based, Cricetulus griseus; details: chinese hamster; how it was run: as §1
# [3] = target: Cyclin-dependent kinase 9 (Homo sapiens, UniProt P50750); experiment: Inhibition of CDK9 in human MEC1 cells assessed as decrease in phosphorylation at Thr 186 residues up to 3 uM after 2 hrs by immunoblotting analysis; type: cell-based
# HL-60 = experiment: Induction of apoptosis in human HL60 cells assessed as decrease in BCL-2 level up to 3 uM after 2 hrs by immunoblotting analysis; type: functional, cell-based
# [4] = Tmax in mouse at 10 mg/kg, po by LC-MS/MS analysis; type: ADME, organism-based; details: in vivo
# [5] = AUC (0 to infinity) in mouse at 3 mg/kg, iv by LC-MS/MS analysis; type: ADME, organism-based; parameters: dose 3 mg/kg, route intravenous, time infinity; details: in vivo
# How it was run: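 Non-compartmental PK. Male SD rats 190-210 g, mice and beagle dogs acclimatized one week, fasted 12 h with water, split into iv and po groups (mice 48, rats 6, dogs 6). iv 3/3/2 mg/kg (mice/rats/dogs); po 10/20/10 mg/kg; vehicle DMSO in 5% glucose water. Blood at 2 or 5 to 720 min; plasma protein-precipitated with methanol, caffeine internal standard, LC-MS/MS.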
# [6] = target: Activin receptor type-2B (Homo sapiens) (UniProt Q13705); experiment: Binding affinity to wild-type human ACVR2B (H169 to D504 residues) expressed in bacterial expression system assessed as remaining unbound target protein level at 1000 nM by Kinomescan method relative to control
# How it was run: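 Single-point competition binding screen across a panel of 468 kinases and mutants, with the inhibitor at 1 μM. Binding is read out as percent of a DMSO control, and targets below 1 percent control were classed as strong binders.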
# [7] = target: Casein kinase II subunit alpha' (Homo sapiens) (UniProt P19784); experiment: Binding affinity to wild-type human full length CSNK2A2 (M1 to R350 residues) expressed in mammalian expression system assessed as remaining unbound target protein level at 1000 nM by Kinomescan method relative to control
# How it was run: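 KINOMEscan competition binding profile across a panel of 468 kinases and mutants, with the inhibitor tested at a single concentration of 1 μM. Binding is reported as percent of control, meaning signal relative to a DMSO control.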
# [8] = target: Serine/threonine-protein kinase/endoribonuclease IRE1 (Homo sapiens) (UniProt O75460); experiment: Binding affinity to wild-type human partial length ERN1 (S551 to E852 residues) expressed in mammalian expression system assessed as remaining unbound target protein level at 1000 nM by Kinomescan method relative to control
# How it was run: (§2)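 KINOMEscan binding panel of 468 kinases/mutants. Inhibitor was tested at a single concentration of 1 μM. Binding is reported as percent of control, defined relative to a DMSO control.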
# [9] = target: Interleukin-1 receptor-associated kinase 1 (Homo sapiens) (UniProt P51617); experiment: Binding affinity to wild-type human partial length IRAK1 (R194 to S712 residues) expressed in mammalian expression system assessed as remaining unbound target protein level at 1000 nM by Kinomescan method relative to control; how it was run: as §2
# [10] = target: Leucine-rich repeat serine/threonine-protein kinase 2 (Homo sapiens) (UniProt Q5S007); experiment: Binding affinity to wild-type human partial length LRRK2 (H970 to E2527 residues) expressed in mammalian expression system assessed as remaining unbound target protein level at 1000 nM by Kinomescan method relative to control
# [11] = target: Microtubule-associated serine/threonine-protein kinase 1 (Homo sapiens) (UniProt Q9Y2H9); experiment: Binding affinity to wild-type human partial length MAST1 (S346 to V730 residues) expressed in mammalian expression system assessed as remaining unbound target protein level at 1000 nM by Kinomescan method relative to control
# [12] = tested on: Phosphatidylinositol 4,5-bisphosphate 3-kinase catalytic subunit alpha isoform (Homo sapiens), P42336 [Q546K]; experiment: Binding affinity to human partial length PIK3CA Q546K mutant (R108 to N1068 residues) expressed in mammalian expression system assessed as remaining unbound target protein level at 1000 nM by Kinomescan method relative to control
# How it was run: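 KINOMEscan competition-binding profiling across the panel of 468 kinases and mutants, with inhibitor tested at 1 μM. Binding is expressed as percent of control, with DMSO as the reference control.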
# [13] = target: Serine/threonine-protein kinase pim-3 (Homo sapiens) (UniProt Q86V86); experiment: Binding affinity to wild-type human partial length PIM3 (G16 to A317 residues) expressed in bacterial expression system assessed as remaining unbound target protein level at 1000 nM by Kinomescan method relative to control
# [14] = target: Serine/threonine-protein kinase PLK2 (Homo sapiens) (UniProt Q9NYY3); experiment: Binding affinity to wild-type human partial length PLK2 (H58 to F354 residues) expressed in mammalian expression system assessed as remaining unbound target protein level at 1000 nM by Kinomescan method relative to control
# [15] = target: Ribosomal protein S6 kinase alpha-1 (Homo sapiens) (UniProt Q15418); experiment: Binding affinity to wild-type human partial length C-termianl RSK1 kinase domain 2 (P360 to L681 residues) expressed in bacterial expression system assessed as remaining unbound target protein level at 1000 nM by Kinomescan method relative to control
# How it was run: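 Profiled in a KINOMEscan binding panel with the inhibitor at a single concentration of 1 μM. Binding to each kinase was read out as percent of control, relative to a DMSO control. Strong binders were defined as those with a percent control value below 1.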
# [16] = target: Uncharacterized serine/threonine-protein kinase SBK3 (Homo sapiens) (UniProt P0C264); experiment: Binding affinity to wild-type human partial length SgK110 (L22 to R329 residues) expressed in bacterial expression system assessed as remaining unbound target protein level at 1000 nM by Kinomescan method relative to control
# [17] = target: Serine/threonine-protein kinase tousled-like 1 (Homo sapiens) (UniProt Q9UKI8); experiment: Binding affinity to wild-type human partial length TLK1 (K447 to A754 residues) expressed in bacterial expression system assessed as remaining unbound target protein level at 1000 nM by Kinomescan method relative to control
smiles,measurement,setting,value
COCCN[C@H]1CC[C@H](Nc2cc(-c3csc(NCC4(C#N)CCOCC4)n3)c(Cl)cn2)CC1,Ratio IC50,Homo sapiens,300
same,GI50,MV4-11,12 nM
same,GI50,U-937,2 nM
same,GI50,[1],37 nM
same,GI50 at 72 h,[2],1100 nM
same,inhibition,[3],inactive
same,Activity,HL-60,inactive
same,Tmax,[4],2 h
same,AUC(0-inf),[5],408 ng·h/mL
same,Activity,[6],98%
same,Activity,[7],99%
same,Activity,[8],61%
same,Activity,[9],57%
same,Activity,[10],100%
same,Activity,[11],88%
same,Activity,[12],88%
same,Activity,[13],65%
same,Activity,[14],100%
same,Activity,[15],100%
same,Activity,[16],89%
same,Activity,[17],81%
